Laboratory results published in ChEMBL document CHEMBL3259807, “Structure-activity relationships of pyrazole derivatives as potential therapeutics for immune thrombocytopenias” (Bioorg Med Chem, 2014).

Experiments:
[1] = Basic dissociation constant, pKa of the compound at 10 mM; type: physicochemical
[2] = Acidic dissociation constant, pKa of the compound at 10 mM; type: physicochemical
[3] = Distribution coefficient, log D of the compound at 10 mM at pH 7.4 by pH-metric method; type: physicochemical; conditions: octanol/water
PBMC [4] = assay: Inhibition of human PBMC-induced phagocytosis of antibody-opsonized RBC at 5 uM incubated for 1 hr prior to RBC addition measured after 2 hrs by phase-contrast microscopy; type: functional
Summary of the method: (§1)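 Ficoll-isolated human PBMC cultured overnight (10% FBS, 37 °C, 5% CO2). 7×10^5 cells adhered 1 h on chamber slides, then non-adherent cells removed. Compound or IVIg was added for 1 h, media aspirated, and anti-D-opsonized human R2R2 RBCs added for 2 h. Slides were methanol-fixed and read by phase-contrast, counting ≥100 monocytes for the phagocytosis index. Results are normalized to vehicle (100% phagocytosis). Screen at 5 µM; titration 0.5–100 µM.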

PBMC [5] = assay: Induction of apoptosis in human PBMC assessed as apoptotic index at 10 uM after 1 hr by Annexin V/propidium iodide staining-based FACS analysis relative to IVIg; type: cell-based; conditions: in the assay text read “relative to vehicle” for “relative to IVIg”
Summary of the method: (§2)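 Ficoll-isolated human PBMC cultured overnight in 10% FBS medium, 37 °C, 5% CO2. After 1 h adherence, non-adherent cells removed, and the rest were exposed to compound at 10 and 100 µM for 1 h. Cells were then scraped and stained with Annexin V-APC plus PI (1 µg/mL) for flow cytometry. AI = fold increase in % apoptotic cells (Annexin V+ and Annexin V+/PI+) over vehicle.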

PBMC [6] = assay: Induction of apoptosis in human PBMC assessed as apoptotic index at 100 uM after 1 hr by Annexin V/propidium iodide staining-based FACS analysis relative to IVIg; type: cell-based; conditions: in the assay text read “relative to vehicle” for “relative to IVIg”; summary of the method: as §2
PBMC [7] = assay: Inhibition of human PBMC-induced phagocytosis of antibody-opsonized RBC incubated for 1 hr prior to RBC addition measured after 2 hrs by phase-contrast microscopy; type: functional, cell-based; summary of the method: as §1

pKa at 10000 µM [1] | pKa at 10000 µM [2] | logD at 10000 µM [3] | SMILES | inhibition at 5 µM (PBMC [4]) [%] | Ratio (PBMC [5]) | Ratio (PBMC [6]) | IC50 (PBMC [7]) [µM]
2.9 | 10.3 | -0.3 | Cc1nn(-c2ccccc2)c(S)c1C(=O)c1ccccc1 | 0 | 2 | 1.6 | 
3.2 |  | 8 | Cc1nn(-c2ccccc2)c(SSc2c(C(=O)c3ccccc3)c(C)nn2-c2ccccc2)c1C(=O)c1ccccc1 | 32 | 0.8 | 1 | 
4.8 |  | 3.2 | Cc1cc(SSc2cc(C)nn2-c2ccccc2)n(-c2ccccc2)n1 | 45 | 1 | 5.4 | 
2.5 |  | 1.3 | Cc1cc(CCc2cc(C)nn2-c2ccccc2)n(-c2ccccc2)n1 | 14 | 1 | 0.9 | 
2.7 |  | 2.2 | Cc1cc(COc2cc(C)nn2-c2ccccc2)n(-c2ccccc2)n1 | 16 | 1.1 | 0.9 | 
2.2 |  | 5 | Cc1cc(CNCc2cc(C)nn2-c2ccccc2)n(-c2ccccc2)n1 | 20 | 1.1 | 0.9 | 
2.2 |  | -1.6 | Cc1cc(OCCOc2cc(C)nn2-c2ccccc2)n(-c2ccccc2)n1 | 4 | 1 | 1 | 
3.4 |  | 4 | Cc1cc(Oc2c(N)c(C)nn2-c2ccccc2)n(-c2ccccc2)n1 | 2 | 1.2 | 1 | 
2 |  | 3.7 | Cc1cc(COc2cc(C)nn2-c2ccc([N+](=O)[O-])cc2)n(-c2ccccc2)n1 | 16 | 0.8 | 0.8 | 
2.1 |  | 5.3 | Cc1cc(COc2cc(C)nn2-c2ccccc2)n(Cc2ccccc2)n1 | 0 | 1.1 | 1 | 
3.6 |  | 4.3 | Cc1cc(OCc2cc(C)nn2-c2ccccc2)n(CC2CCCCC2)n1 | 45 | 1 | 1.1 | 
2.7 |  | 1.7 | Cc1cc(COc2cc(C)nn2C2CCCC2)n(-c2ccccc2)n1 | 17 | 0.9 | 1.2 | 
2.5 |  | 5 | Cc1cc(OCc2cc(C)nn2-c2ccccc2)n(CCN)n1 | 33 | 1.1 | 1 | 
7.3 | 3.4 | 1.2 | Cc1cc(OCc2cc(C)nn2-c2ccccc2)n(CC(=O)O)n1 | 10 | 1.1 | 1.2 | 
2.4 | 12.5 | 2.9 | Cc1cc(OCc2cc(C)nn2-c2ccccc2)[nH]n1 | 6 | 1 | 1 | 
2.3 | 8.4 | 4.3 | Cc1cc(O)n(Cc2cc(C)nn2-c2ccccc2)n1 | 58 | 1.2 | 1.3 | 14
2.4 |  | 4.5 | Cc1cc(OCC2CCCN2Cc2ccccc2)n(-c2ccccc2)n1 (stereo unspecified) | 15 | 1.1 | 0.9 | 
 |  |  | Cc1nn(-c2ccccc2)c(S)c1C(=O)c1ccno1 |  |  |  | 250
